Measured values reported in ChEMBL document CHEMBL3632517, “Chemical conjugation of 2-hexadecynoic acid to C5-curcumin enhances its antibacterial activity against multi-drug resistant bacteria” (Bioorg Med Chem Lett, 2015).
In brackets after ≈: the same amount, converted by molar mass. Activity calls are given as the source filed them. The calls are words filed in the database; no cut-off is given here.

Tests used:
Staphylococcus aureus [1] = test: Antibacterial activity against methicillin-resistant Staphylococcus aureus CIMRSA1 after 18 to 24 hrs by spectrophotometric analysis; assay type: functional, organism-based
Staphylococcus aureus [2] = test: Antibacterial activity against methicillin-resistant Staphylococcus aureus CIMRSA7 after 18 to 24 hrs by spectrophotometric analysis; assay type: functional, organism-based
Escherichia coli = test: Antibacterial activity against Escherichia coli ATCC 25922 after 18 to 24 hrs by spectrophotometric analysis; assay type: functional, organism-based
Staphylococcus aureus [3] = test: Antibacterial activity against methicillin-resistant Staphylococcus aureus CIMRSA2 after 18 to 24 hrs by spectrophotometric analysis; assay type: functional, organism-based
Staphylococcus aureus [4] = test: Antibacterial activity against methicillin-resistant Staphylococcus aureus CIMRSA6 after 18 to 24 hrs by spectrophotometric analysis; assay type: functional, organism-based
Staphylococcus aureus [5] = test: Antibacterial activity against methicillin-resistant Staphylococcus aureus CIMRSA3 after 18 to 24 hrs by spectrophotometric analysis; assay type: functional, organism-based
[6] = target: DNA gyrase (Staphylococcus aureus) (UniProt P0A0K8+P20831); test: (§1) Inhibition of supercoiling activity of Staphylococcus aureus DNA gyrase using relaxed pHOT1 plasmid DNA after 60 mins using ethidium bromide staining by […]electrophoresis analysis; assay type: protein-complex assay
DNA gyrase (Staphylococcus aureus), sequence (P0A0K8 2-644 limits assumed): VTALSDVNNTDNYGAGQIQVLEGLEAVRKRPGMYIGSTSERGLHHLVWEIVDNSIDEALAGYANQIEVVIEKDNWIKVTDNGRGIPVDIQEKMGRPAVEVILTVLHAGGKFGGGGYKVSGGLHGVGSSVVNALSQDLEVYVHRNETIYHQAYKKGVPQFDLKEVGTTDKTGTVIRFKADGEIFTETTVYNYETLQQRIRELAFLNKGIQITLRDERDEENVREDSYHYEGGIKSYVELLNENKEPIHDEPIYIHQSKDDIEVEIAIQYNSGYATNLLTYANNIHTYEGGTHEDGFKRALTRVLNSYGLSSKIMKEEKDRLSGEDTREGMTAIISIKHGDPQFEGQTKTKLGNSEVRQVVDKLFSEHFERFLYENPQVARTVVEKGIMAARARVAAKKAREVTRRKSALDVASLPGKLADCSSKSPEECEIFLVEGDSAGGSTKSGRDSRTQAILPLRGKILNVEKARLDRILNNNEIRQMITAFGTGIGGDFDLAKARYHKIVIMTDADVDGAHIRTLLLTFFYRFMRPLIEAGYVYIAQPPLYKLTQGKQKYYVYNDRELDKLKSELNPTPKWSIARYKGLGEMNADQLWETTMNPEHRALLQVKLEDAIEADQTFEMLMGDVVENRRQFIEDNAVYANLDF
DNA gyrase (Staphylococcus aureus), sequence (P20831 whole entry partner): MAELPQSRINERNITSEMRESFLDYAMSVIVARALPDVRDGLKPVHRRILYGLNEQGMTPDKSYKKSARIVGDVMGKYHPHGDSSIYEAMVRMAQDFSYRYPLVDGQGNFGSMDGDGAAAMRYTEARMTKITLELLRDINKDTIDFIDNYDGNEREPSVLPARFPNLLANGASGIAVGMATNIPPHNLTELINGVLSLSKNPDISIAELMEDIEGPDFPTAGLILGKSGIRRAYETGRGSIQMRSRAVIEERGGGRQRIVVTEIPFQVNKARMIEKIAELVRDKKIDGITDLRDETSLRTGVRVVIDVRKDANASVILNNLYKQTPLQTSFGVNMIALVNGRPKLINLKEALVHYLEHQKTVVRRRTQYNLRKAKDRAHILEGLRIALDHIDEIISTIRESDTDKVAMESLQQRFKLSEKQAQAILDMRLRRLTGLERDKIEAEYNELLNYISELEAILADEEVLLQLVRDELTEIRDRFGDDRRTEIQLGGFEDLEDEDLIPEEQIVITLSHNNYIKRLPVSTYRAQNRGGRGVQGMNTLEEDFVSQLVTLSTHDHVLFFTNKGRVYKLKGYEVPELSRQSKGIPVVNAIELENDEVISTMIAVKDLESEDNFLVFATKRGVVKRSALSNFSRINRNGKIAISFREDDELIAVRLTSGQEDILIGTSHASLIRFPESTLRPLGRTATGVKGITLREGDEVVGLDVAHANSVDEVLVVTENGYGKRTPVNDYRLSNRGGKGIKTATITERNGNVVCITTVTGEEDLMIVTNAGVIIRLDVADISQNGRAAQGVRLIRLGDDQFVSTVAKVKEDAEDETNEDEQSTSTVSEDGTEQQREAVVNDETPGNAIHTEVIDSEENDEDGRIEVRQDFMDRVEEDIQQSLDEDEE

Staphylococcus aureus [7] = test: Antibacterial activity against methicillin-resistant Staphylococcus aureus CIMRSA5 after 18 to 24 hrs by spectrophotometric analysis; assay type: functional, organism-based
Staphylococcus aureus [8] = test: Antibacterial activity against methicillin-resistant Staphylococcus aureus CIMRSA4 after 18 to 24 hrs by spectrophotometric analysis; assay type: functional, organism-based
Staphylococcus aureus [9] = test: Antibacterial activity against methicillin-resistant Staphylococcus aureus ATCC 43300 after 18 to 24 hrs by spectrophotometric analysis; assay type: functional, organism-based
[10] = Therapeutic index, ratio of IC50 for human PBMC to IC50 for methicillin-resistant Staphylococcus aureus ATCC 43300; conditions: read-out: Ratio IC50
Method in brief: (§2)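 Therapeutic index is PBMC cytotoxicity IC50 divided by the antibacterial IC50 against each MRSA strain. PBMCs came from healthy volunteers, and their viability was read by CTG luminescent cell viability assay. Experiments were run in triplicate (N = 3).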

PBMC = test: Cytotoxicity against human PBMC after 3 days by CTG luminescent cell viability assay; assay type: cell-based; conditions: 72 h
Vero = test: Cytotoxicity against African green monkey Vero cells after 3 days by CTG luminescent cell viability assay; assay type: cell-based; conditions: Chlorocebus sabaeus, 72 h
[11] = Therapeutic index, ratio of IC50 for human PBMC to IC50 for methicillin-resistant Staphylococcus aureus CIMRSA4; conditions: read-out: Ratio IC50; method in brief: as §2
[12] = Therapeutic index, ratio of IC50 for human PBMC to IC50 for methicillin-resistant Staphylococcus aureus CIMRSA2; conditions: read-out: Ratio IC50; method in brief: as §2
[13] = Therapeutic index, ratio of IC50 for human PBMC to IC50 for methicillin-resistant Staphylococcus aureus CIMRSA1; conditions: read-out: Ratio IC50; method in brief: as §2
[14] = Therapeutic index, ratio of IC50 for human PBMC to IC50 for methicillin-resistant Staphylococcus aureus CIMRSA5; conditions: read-out: Ratio IC50; method in brief: as §2
[15] = Ratio of IC50 for human PBMC to IC50 for African green monkey Vero cells; assay type: cell-based; conditions: human PBMC versus Vero cells, read-out: Ratio IC50
[16] = Therapeutic index, ratio of IC50 for human PBMC to IC50 for methicillin-resistant Staphylococcus aureus CIMRSA3; conditions: read-out: Ratio IC50; method in brief: as §2
[17] = Therapeutic index, ratio of IC50 for human PBMC to IC50 for methicillin-resistant Staphylococcus aureus CIMRSA6; conditions: read-out: Ratio IC50; method in brief: as §2
[18] = Therapeutic index, ratio of IC50 for human PBMC to IC50 for methicillin-resistant Staphylococcus aureus CIMRSA7; conditions: read-out: Ratio IC50; method in brief: as §2
DNA gyrase = DNA gyrase (Staphylococcus aureus, UniProt P0A0K8+P20831); test: as §1; assay type: protein-complex assay
DNA gyrase, sequence (P0A0K8 whole entry): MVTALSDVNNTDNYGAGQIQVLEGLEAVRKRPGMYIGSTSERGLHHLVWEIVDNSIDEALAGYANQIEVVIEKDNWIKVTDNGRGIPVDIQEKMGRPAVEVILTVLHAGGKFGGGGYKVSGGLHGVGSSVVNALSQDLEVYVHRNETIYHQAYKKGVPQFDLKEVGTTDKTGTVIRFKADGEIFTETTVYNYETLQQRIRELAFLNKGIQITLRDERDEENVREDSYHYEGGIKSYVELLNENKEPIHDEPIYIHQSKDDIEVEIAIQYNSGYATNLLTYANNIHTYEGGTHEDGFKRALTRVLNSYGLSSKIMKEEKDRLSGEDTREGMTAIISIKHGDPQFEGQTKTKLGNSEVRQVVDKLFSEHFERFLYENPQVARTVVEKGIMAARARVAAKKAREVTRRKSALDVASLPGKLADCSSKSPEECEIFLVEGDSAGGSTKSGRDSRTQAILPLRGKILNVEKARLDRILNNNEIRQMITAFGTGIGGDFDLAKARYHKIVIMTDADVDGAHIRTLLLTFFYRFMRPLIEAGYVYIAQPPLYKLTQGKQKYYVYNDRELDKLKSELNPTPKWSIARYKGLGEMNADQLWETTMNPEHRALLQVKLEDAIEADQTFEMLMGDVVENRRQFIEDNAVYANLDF
DNA gyrase, sequence (P20831 whole entry): as the sequence (P20831 whole entry partner) above

Structure (SMILES)	IC50 (Staphylococcus aureus [1]) [µg/mL]	IC50 (Staphylococcus aureus [2]) [µg/mL]	IC50 (Escherichia coli) [µg/mL]	IC50 (Staphylococcus aureus [3]) [µg/mL]	IC50 (Staphylococcus aureus [4]) [µg/mL]	IC50 (Staphylococcus aureus [5]) [µg/mL]	inhibition [6]	IC50 (Staphylococcus aureus [7]) [µg/mL]	IC50 (Staphylococcus aureus [8]) [µg/mL]	IC50 (Staphylococcus aureus [9]) [µg/mL]	MIC (Staphylococcus aureus [1]) [µg/mL]	MIC (Staphylococcus aureus [2]) [µg/mL]	MIC (Staphylococcus aureus [3]) [µg/mL]	MIC (Staphylococcus aureus [5]) [µg/mL]	MIC (Staphylococcus aureus [7]) [µg/mL]	MIC (Staphylococcus aureus [8]) [µg/mL]	MIC (Staphylococcus aureus [9]) [µg/mL]	selectivity ratio [10]	IC50 (PBMC) [µg/mL]	IC50 (Vero) [µg/mL]	also measured
CCCCCCCCCCCCCCCC(=O)Oc1ccc(/C=C/C(=O)/C=C/c2ccc(OC(=O)CCCCCCCCCCCCCCC)c(OC)c2)cc1OC	> 1000	> 1000	> 1000	> 1000	> 1000	> 1000	inactive	> 1000	> 1000	> 1000	–	–	–	–	–	–	–	–	–	–	–
COc1cccc(OC)c1C(=O)N[C@@H]1C(=O)N2[C@@H]1SC(C)(C)[C@@H]2C(=O)O [METHICILLIN]	2.2 (≈ 5.78 µM)	1.3 (≈ 3.42 µM)	> 1000	11.8 (≈ 31 µM)	1.2 (≈ 3.15 µM)	2.2 (≈ 5.78 µM)	–	1.9 (≈ 4.99 µM)	11.8 (≈ 31 µM)	0.98 (≈ 2.58 µM)	7.8 (≈ 20.5 µM)	3.9 (≈ 10.3 µM)	31.3 (≈ 82.3 µM)	3.9 (≈ 10.3 µM)	3.9 (≈ 10.3 µM)	31.3 (≈ 82.3 µM)	1.95 (≈ 5.13 µM)	–	–	–	–
COc1cc(/C=C/C(=O)/C=C/c2ccc(O)c(OC)c2)ccc1O	141 (≈ 432 µM)	303 (≈ 929 µM)	> 1000	133 (≈ 409 µM)	195 (≈ 597 µM)	124 (≈ 379 µM)	inactive	202 (≈ 620 µM)	185 (≈ 567 µM)	111 (≈ 341 µM)	250 (≈ 766 µM)	500 (≈ 1530 µM)	250 (≈ 766 µM)	250 (≈ 766 µM)	500 (≈ 1530 µM)	500 (≈ 1530 µM)	250 (≈ 766 µM)	0.4	46.9 (≈ 144 µM)	5.7 (≈ 17.5 µM)	selectivity ratio [11]: 0.3; selectivity ratio [12]: 0.4; selectivity ratio [13]: 0.3; selectivity ratio [14]: 0.2; selectivity ratio [15]: 8.2; MIC (Staphylococcus aureus [4]): 500 µg/mL (≈ 1530 µM); selectivity ratio [16]: 0.4; selectivity ratio [17]: 0.2; selectivity ratio [18]: 0.2
CCCCCCCCCCCCCCCC(=O)O [PALMITIC ACID]	> 1000	> 1000	> 1000	> 1000	> 1000	> 1000	–	> 1000	> 1000	> 1000	–	–	–	–	–	–	–	–	–	–	–
CCCCCCCCCCCCCC#CC(=O)Oc1ccc(/C=C/C(=O)/C=C/c2ccc(OC(=O)C#CCCCCCCCCCCCCC)c(OC)c2)cc1OC	30.3 (≈ 38.1 µM)	34.2 (≈ 43 µM)	> 1000	34.9 (≈ 43.9 µM)	38.9 (≈ 48.9 µM)	34.2 (≈ 43 µM)	–	25.4 (≈ 31.9 µM)	24.9 (≈ 31.3 µM)	39.5 (≈ 49.7 µM)	62.5 (≈ 78.6 µM)	62.5 (≈ 78.6 µM)	62.5 (≈ 78.6 µM)	62.5 (≈ 78.6 µM)	31.3 (≈ 39.4 µM)	31.3 (≈ 39.4 µM)	62.5 (≈ 78.6 µM)	6.2	247 (≈ 310 µM)	> 100	selectivity ratio [11]: 9.9; selectivity ratio [12]: 7.1; selectivity ratio [13]: 8.1; selectivity ratio [14]: 9.7; MIC (Staphylococcus aureus [4]): 62.5 µg/mL (≈ 78.6 µM); selectivity ratio [16]: 7.2; selectivity ratio [17]: 6.3; selectivity ratio [18]: 7.2; IC50 (DNA gyrase): 126 µM
